ChEMBL document CHEMBL1143724, “4-Amino-5-vinyl-3(2H)-pyridazinones and analogues as potent antinociceptive agents: Synthesis, SARs, and preliminary studies on the mechanism of action” (Bioorg Med Chem, 2007)

What was measured:
Mus musculus = experiment: Antinociceptive effect in sc dosed CD1 mouse; type: functional
Method in brief: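 Acetic acid abdominal constriction test, with compounds given sc 30 min before acetic acid. Writhes counted over 10 min. A response was scored as protected if below 3 SD of the control mean. Six to 8 mice per dose, at least 18 per experiment.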

[1] = target: Kappa-type opioid receptor (Homo sapiens, UniProt P41145); experiment: Binding affinity to kappa opioid receptor
[2] = target: Delta-type opioid receptor (Homo sapiens, UniProt P41143); experiment: Binding affinity to delta opioid receptor
Mu-type opioid receptor = Mu-type opioid receptor (Homo sapiens, UniProt P35372); experiment: Binding affinity to mu opioid receptor
Chain of Mu-type opioid receptor (P35372 whole entry): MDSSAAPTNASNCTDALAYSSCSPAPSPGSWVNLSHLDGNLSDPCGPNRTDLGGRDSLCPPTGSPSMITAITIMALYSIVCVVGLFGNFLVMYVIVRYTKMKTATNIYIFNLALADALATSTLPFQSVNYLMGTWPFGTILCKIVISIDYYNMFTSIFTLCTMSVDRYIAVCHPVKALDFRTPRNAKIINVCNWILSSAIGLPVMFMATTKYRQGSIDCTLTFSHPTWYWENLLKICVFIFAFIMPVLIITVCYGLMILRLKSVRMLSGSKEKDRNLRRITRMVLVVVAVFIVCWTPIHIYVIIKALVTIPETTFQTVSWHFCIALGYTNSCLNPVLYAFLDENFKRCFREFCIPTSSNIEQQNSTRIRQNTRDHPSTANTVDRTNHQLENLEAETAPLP

Chain of Delta-type opioid receptor (P41143 whole entry): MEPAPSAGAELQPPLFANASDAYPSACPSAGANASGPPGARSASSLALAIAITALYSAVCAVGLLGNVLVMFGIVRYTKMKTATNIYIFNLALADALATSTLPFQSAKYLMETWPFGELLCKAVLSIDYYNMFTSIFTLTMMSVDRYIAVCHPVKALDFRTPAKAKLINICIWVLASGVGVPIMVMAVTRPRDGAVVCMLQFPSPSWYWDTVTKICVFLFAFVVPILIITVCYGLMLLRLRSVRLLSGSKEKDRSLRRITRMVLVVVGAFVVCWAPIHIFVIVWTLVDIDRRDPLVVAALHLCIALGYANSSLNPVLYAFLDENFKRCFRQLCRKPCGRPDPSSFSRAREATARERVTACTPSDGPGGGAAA
Chain of Kappa-type opioid receptor (P41145 whole entry): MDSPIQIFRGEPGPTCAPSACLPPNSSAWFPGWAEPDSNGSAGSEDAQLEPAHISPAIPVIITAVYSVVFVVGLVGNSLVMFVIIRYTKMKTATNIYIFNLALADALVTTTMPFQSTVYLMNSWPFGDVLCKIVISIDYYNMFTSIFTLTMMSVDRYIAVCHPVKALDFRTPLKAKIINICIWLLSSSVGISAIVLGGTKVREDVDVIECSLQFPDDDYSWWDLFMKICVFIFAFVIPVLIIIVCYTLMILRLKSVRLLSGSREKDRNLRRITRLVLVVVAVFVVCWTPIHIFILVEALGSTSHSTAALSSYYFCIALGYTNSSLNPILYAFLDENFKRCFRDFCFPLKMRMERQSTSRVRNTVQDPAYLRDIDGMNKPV

SMILES | ED50 (Mus musculus) [mg/kg] | Ki [1] [µM] | Ki [2] [µM] | Ki (Mu-type opioid receptor) [µM]
C=Cc1c(-c2ccccc2)nn(C)c(=O)c1NCCc1ccccc1 | 89.4 | – | – | –
C=Cc1c(-c2ccccc2)nn(CCCC)c(=O)c1N | – | > 10 | > 10 | > 10
